Source: PubChem BioAssay (The Scripps Research Institute Molecular Screening Center)
This is a sample that favours compounds with a hit; in the whole collection about 1.9% have one here.
PLCb3 inh = blocks human PLC-beta3 enzyme activity. Q01970. Purified PLC-beta3, fluorogenic substrate, fluorescence. inhibition, % at 12.2 µM. 0.18% of 370,000 active; in the data active means inhibition above about 11%;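 further: 0% = median of compound wells on plate and 100% = full blocker control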
TbMetRS inhib = Trypanosoma brucei MetRS inhibition | 0.4% of 360,000 active | inhibition, % at 11.9 µM | purified T. brucei MetRS, ATP depletion, Kinase-Glo luminescence | AID 624268;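 active means inhibition above a per-plate cutoff of the control wells' mean inhibition plus 3 SD, cut at about 5.5% in these data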;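 further: 0% = DMSO wells median and 100% = median of wells with control inhibitor compound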
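Dosing: 11.9 µM compound single dose, 0.9% DMSO; Assay system: purified T. brucei MetRS enzyme; Measured by: Kinase-Glo luciferase luminescence reporting remaining unconsumed ATP; Schedule: 15 min plus 2 h at 25 °C.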
HGIII-sPLA2 inh = Inhibits HGIII-sPLA2 liposome hydrolysis, primary screen; inhibition, % at 12.2 µM; QFRET BODIPY PC-A2 liposome hydrolysis, fluorescence; Q9NZ20; 0.56% of 370,000 active; AID 743126;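 active means inhibition above mean plus 3 SD of compounds lying within the high and low control bounds, cut at about 19% in these data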;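 further: 0% = median of test compound wells and 100% = no enzyme DMSO wells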
DAGLB inhibitor = diacylglycerol lipase beta (human) inhibition; Q8NCG7; HEK293T DAGLB membrane lysate, EnzChek fluorogenic substrate; 0.059% of 340,000 active; inhibition, % at 5.17 µM; AID 504411; in the data active means inhibition above about 34%;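 further: 0% = enzyme with vehicle and 100% = wells lacking enzyme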
Target sequence (Q8NCG7 whole entry, looked up): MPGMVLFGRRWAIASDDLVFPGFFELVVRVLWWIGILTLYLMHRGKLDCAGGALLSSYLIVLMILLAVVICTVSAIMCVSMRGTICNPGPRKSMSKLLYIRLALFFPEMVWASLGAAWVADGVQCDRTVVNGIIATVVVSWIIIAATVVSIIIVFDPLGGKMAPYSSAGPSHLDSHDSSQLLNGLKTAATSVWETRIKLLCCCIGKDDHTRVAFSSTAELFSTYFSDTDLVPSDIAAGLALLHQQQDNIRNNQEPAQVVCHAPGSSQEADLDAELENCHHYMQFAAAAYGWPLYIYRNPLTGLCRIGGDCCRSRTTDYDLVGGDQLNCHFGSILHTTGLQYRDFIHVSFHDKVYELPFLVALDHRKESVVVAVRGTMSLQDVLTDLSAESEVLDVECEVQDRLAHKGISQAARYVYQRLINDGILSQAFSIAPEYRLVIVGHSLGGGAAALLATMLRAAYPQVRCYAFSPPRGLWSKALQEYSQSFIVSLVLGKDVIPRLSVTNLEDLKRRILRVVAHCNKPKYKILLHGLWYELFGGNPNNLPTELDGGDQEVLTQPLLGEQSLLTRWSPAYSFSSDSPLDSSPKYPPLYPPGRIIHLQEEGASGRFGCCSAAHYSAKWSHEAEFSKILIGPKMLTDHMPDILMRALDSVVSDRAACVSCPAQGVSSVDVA
PLCg1 inh = blocks human PLC-gamma1 enzyme activity. P19174. purified PLC-gamma1, fluorogenic substrate, fluorescence. inhibition, % at 12.2 µM. 0.84% of 370,000 active. AID 720700; in the data active means inhibition above about 9.5%
TbMetRS confirm = confirmation of Trypanosoma brucei MetRS inhibitors. inhibition, % at 11.9 µM. 93% of 1,400 active. shares compounds with TbMetRS inhib. T. brucei MetRS enzyme, luminescence (ATP depletion); in the data active means inhibition above about 7%
Jurkat tox = counter-screen for T. brucei MetRS inhibitors: Jurkat cell cytotoxicity | shares compounds with TbMetRS inhib | 12% of 1,400 active | inhibition, % at 8.3 µM | AID 624413 | Jurkat cells viability, ATP luminescence; in the data active means inhibition above about 15%;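 further: 0% = vehicle and 100% = reference inhibitor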
TbMetRS FP orth = T. brucei MetRS inhibition, orthogonal assay; shares compounds with TbMetRS inhib; purified T. brucei MetRS, fluorescence polarization; inhibition, % at 11.9 µM; 44% of 1,400 active; AID 651607; in the data active means inhibition above about 17%;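 further: 0% = vehicle wells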
An asterisk follows results filed as active; i = inactive; . = not tested or not shown.

SMILES	PLCb3 inh	TbMetRS inhib	HGIII-sPLA2 inh	DAGLB inhibitor	PLCg1 inh	TbMetRS confirm	Jurkat tox	TbMetRS FP orth
Cc1ccc(NC(=O)c2ccc(-n3cccn3)c([N+](=O)[O-])c2)cc1C	2.4	1.3	-9.8	0.8	5.8	.	.	.
Cc1ccc(NC(=O)CN(C)C(=O)c2ccc(Cl)c([N+](=O)[O-])c2)cc1	1.1	35.5*	-2.3	-1.6	-1.0	57.6*	1.4	36.9*
O=C(O)CCCCCn1c(O)c(C=C2N=c3ccccc3=N2)sc1=S	-27.6	8.8*	-12.3	4.2	-26.9	24.9*	-3.6	12.0
Cc1ccc(SCc2nc3ccccc3n2CC(=O)Nc2ccc(Cl)cc2)cc1	5.6	16.7*	0.9	-5.4	1.1	21.8*	2.4	89.4*
COc1ccc(CNC(=O)CSc2nnc3c(n2)[nH]c2ccc(F)cc23)cc1	-6.0	32.9*	-0.7	-2.5	0.4	92.0*	-4.5	66.1*
O=C(CSc1nnc2c(n1)[nH]c1ccc(F)cc12)NCc1ccc(F)cc1	-1.2	17.1*	-0.2	-0.2	-2.0	70.7*	4.8	49.1*
Cc1[nH]c2ccc(Cl)cc2c(=O)c1CN1CCCC1	-4.2	45.5*	-0.9	0.8	-4.0	48.3*	10.0	28.3*
Clc1ccc2[nH]c3c(NCCCN4CCOCC4)ncnc3c2c1	-23.9	45.1*	-6.0	5.9	-19.7	56.5*	6.2	47.6*
Oc1ccccc1CNc1cnc2ccccc2c1	-98.3	-0.8	-10.8	2.9	-100.3	.	.	.
O=C(O)c1ccc(-n2c(O)c(C=C3N=c4ccccc4=N3)sc2=S)cc1	-157.5	7.8*	-5.7	3.4	-110.7	33.1*	-5.0	10.9
Cc1ccc(S(=O)(=O)N2CCC(C(=O)NCCN3CCOCC3)CC2)cc1C	-8.7	0.1	9.3	-1.6	-1.3	.	.	.
O=C(O)CCCCN1C(=O)C=CC1=O	3.8	.	1.8	.	1.9	.	.	.
COc1cccc(C(=O)Nc2ccc3c(c2)OC[C@H](C)N(CCc2ccccc2)C[C@@H](C)[C@@H](OC)CN(C)C3=O)c1	-0.8	-0.5	-5.1	.	0.6	.	.	.
CCc1ccc(S(=O)(=O)c2nnn3c2nc(NCCNC(C)=O)c2ccccc23)cc1	-7.7	-1.3	5.8	-1.7	-6.9	.	.	.
CCN1CCCC1Cn1cnc2c([nH]c3ccc(C)cc32)c1=O (stereo not given)	-75.2	0.7	-2.7	1.2	-56.6	.	.	.
COc1ccc(N2CCN(CCNC(=O)Nc3ccc(Cl)cc3)CC2)cc1	-0.1	12.1*	4.9	-1.0	-1.1	25.5*	6.8	13.4
O=C1[C@@H]2Cc3c([nH]c4ccccc34)C(c3ccc([N+](=O)[O-])cc3)N2C(=O)CN1C1CC1 (stereo not given in full)	-2.6	9.4*	-13.1	3.5	2.8	20.1*	8.6	7.8
CCCn1c(=O)c(C(=O)NNC(=O)c2ccccc2[N+](=O)[O-])c(O)c2ccccc21	-7.9	0.1	14.3	11.1	-5.0	.	.	.
O=C(N[C@@H](Cc1cccnc1)C(=O)N1CCC[C@H]1C(=O)NC1CCCC1)c1ccccc1	1.7	.	2.3	.	0.4	.	.	.
COc1ccc2c(CC(=O)OCC(=O)Nc3ccc4c(c3)OCO4)coc2c1	-3.4	10.0*	-14.6	-3.2	0.6	15.0*	-7.0	7.6
COc1ccc(S[C@]2(C(=O)N3CCCC3)CC(=O)N(S(=O)(=O)c3ccc(F)cc3)[C@@H]2c2ccc(OC)cc2)cc1	2.7	.	-6.7	.	2.3	.	.	.
COc1cccc(C2c3[nH]c4ccccc4c3C[C@H]3C(=O)N(CCCCCO)CC(=O)N23)c1 (stereo not given in full)	-5.5	10.0*	-4.4	0.8	3.6	20.5*	10.1	0.9
O=C(CNc1cccc2ccccc12)N/N=C/c1ccc[nH]1	-72.8	9.8*	-3.5	-2.8	-43.8	64.9*	64.4*	43.6*
COc1ccc(N2CCN(C(=O)c3ccc4c(c3)CCN4S(=O)(=O)c3ccccc3)CC2)cc1	-7.6	-0.3	-7.8	2.6	1.7	.	.	.
COc1ccccc1N1CCN(C(=O)c2ccc3c(c2)nc(C)n3-c2cc(OC)c(OC)c(OC)c2)CC1	-4.0	.	-5.1	.	-0.9	.	.	.
SMILES	PLCb3 inh	TbMetRS inhib	HGIII-sPLA2 inh	DAGLB inhibitor	PLCg1 inh	TbMetRS confirm	Jurkat tox	TbMetRS FP orth
NS(=O)(=O)c1ccc(NC(=S)NC(=O)c2cccs2)cc1	-3.4	-0.3	6.0	-0.8	-0.2	.	.	.
Cc1ccc(S(=O)(=O)NNC(=O)Nc2ccc(Cl)c(Cl)c2)cc1	-6.0	11.6*	-4.6	0.0	1.4	12.7*	0.7	10.1
O=C(Nc1ccc(S(=O)(=O)Nc2cnc3ccccc3n2)cc1)c1ccc(Cl)c([N+](=O)[O-])c1	-17.0	11.6*	-66.0	14.1	-9.9	24.2*	-0.9	6.9
Cc1ccnc(NCc2ccc(Br)cc2)c1	-8.0	6.0*	5.1	-1.6	-9.6	15.1*	-1.1	5.7
CC(C)C1=CC2C3C(=O)N(c4ccccc4)C(=O)C3C1C(=O)C2(C)O (stereo not given)	4.8	.	-5.9	.	3.3	.	.	.
CN(CC(=O)NCCN1CCN(Cc2ccccc2)CC1)S(=O)(=O)c1cccc2nsnc12	1.4	-1.0	-0.7	-1.4	1.2	.	.	.
O=c1[nH]c(COc2ccc(Br)cc2Cl)nc2ccccc12	-18.1	6.2*	-2.7	-1.0	-9.4	30.0*	3.0	14.0
Nc1[nH]c(C(=O)c2ccccc2)c(-c2ccccn2)c1C(=O)c1c[nH]c2ccc(Br)cc12	-57.6	.	0.9	.	-37.3	.	.	.
CC(=O)c1ccc(N2CCN(C(=O)CCCn3c(=O)[nH]c4ccccc4c3=O)CC2)cc1	-12.9	23.1*	-4.7	2.8	-2.8	32.5*	4.0	16.3
CCn1c(COc2ccc(C)cc2)nnc1SCc1nc2ccccc2[nH]1	-9.3	15.3*	-2.7	-0.3	-2.6	19.8*	10.7	7.5
O=C1CC(SCc2nc3ccccc3[nH]2)C(=O)N1c1cccc(F)c1 (stereo not given)	-180.5	25.7*	-8.2	1.4	-141.9	23.1*	16.6*	9.9
COc1ccc(NC(=O)Cn2c(=O)c(C)nc3ccccc32)cc1Cl	-7.5	-0.4	1.5	-3.8	0.8	.	.	.
Nc1nc(N)c(-c2cccc(C(F)(F)F)c2)c(Cc2cccc(C(F)(F)F)c2)n1	1.3	15.9*	5.1	-0.5	4.0	60.1*	-6.3	34.2*
COC(=O)C1=C(C)N(C)C(=NCc2cccc(C(F)(F)F)c2)NC1c1ccc(C(F)(F)F)cc1 (stereo not given)	-0.3	.	-19.4	.	0.7	.	.	.
O=C(NCc1cc(Cl)cc(Cl)c1)c1ccc2sc([C@H]3C[C@H](O)[C@@H](CO)O3)nc2c1	1.7	26.8*	-0.8	.	2.0	69.0*	7.0	39.3*
CCc1cccc(NC(=O)Cn2c(=O)oc3cc(S(=O)(=O)N4CCOCC4)ccc32)c1	0.4	7.0*	-3.8	-4.3	0.7	11.8*	0.2	2.8
COc1cccc(CNC(=O)[C@H]2CCCN2C(=O)[C@H]2CCCN2C(=O)N2CCCCC2)c1	0.9	.	2.4	.	-2.7	.	.	.
Clc1cccc(-c2nnc(SCc3nc4ccccc4[nH]3)n2Cc2ccco2)c1	-51.7	1.3	-25.2	-1.4	-36.6	.	.	.
Cc1cc(SCC(=O)N/N=C/c2ccc(O)c(O)c2)c(C)cc1Br	3.8	41.2*	6.5	15.3	-1.4	82.3*	15.1*	55.6*
O=C(COc1ccccc1Cl)NNC(=O)c1ccc(-n2cncn2)c([N+](=O)[O-])c1	-7.0	12.7*	-4.1	-0.9	-1.1	42.5*	-3.7	21.4*
NS(=O)(=O)c1ccc(CCNC(=O)Nc2ccc(Cl)c(Cl)c2)cc1	2.2	15.2*	-39.1	-1.4	2.4	23.1*	18.0*	19.3*
